# AI-2 QS mod – Vibrio harveyi AI-2 quorum sensing modulation. Vibrio harveyi JMH597 AI-2 luminescence/OD600 ratio, 9 h; hits give low values; strain lacks LuxN and CqsS sensors; 0 = neutral-control median. actives 0.4% (n = 300,000). activity change, % at 7.5 µM; in the data active means activity change below about -75%, passing the limit was not always enough; inconclusive means no clear call, values can overlap the other calls;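 further: luminescence divided by OD600 gain over 9 h not by final OD600 alone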
# UBC13 inh – blocks human UBC13 polyubiquitin chain formation | inhibition, % at 20 µM | TR-FRET | P61088 | actives 0.47% (n = 330,000); in the data active means inhibition above about 45%, passing the limit was not always enough; inconclusive means no clear call, values can overlap the other calls
# PP1 inh – blocks human PP1-alpha phosphatase, a PP5 counter-screen; P62136; purified PP1alpha, OMFP fluorescence; inhibition, % at 6.7 µM; actives 0.9% (n = 320,000); AID 2235;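 active means inhibition above the mean inhibition of all tested compounds plus 3 SD, computed separately for each screening campaign, cut at about 15% in these data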
# Target sequence (P62136 whole entry, looked up): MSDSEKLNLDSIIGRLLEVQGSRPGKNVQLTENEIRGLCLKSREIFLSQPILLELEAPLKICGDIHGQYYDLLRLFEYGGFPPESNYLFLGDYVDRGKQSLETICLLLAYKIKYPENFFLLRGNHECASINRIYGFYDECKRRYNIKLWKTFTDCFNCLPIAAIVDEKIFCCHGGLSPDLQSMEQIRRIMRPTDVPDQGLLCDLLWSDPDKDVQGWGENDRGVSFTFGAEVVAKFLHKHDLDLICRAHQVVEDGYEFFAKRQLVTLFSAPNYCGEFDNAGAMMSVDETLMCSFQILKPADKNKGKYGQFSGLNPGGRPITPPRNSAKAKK
# T cruzi inh – T. cruzi replication inhibition | T. cruzi beta-gal in NIH3T3, luminescence, 90 h | inhibition, % (test concentration not listed) | actives 1.4% (n = 300,000) | AID 1885;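 active means mean inhibition across valid replicates above about 55%, limit read from the data; inconclusive means mean below that limit but half or more replicates reach it; inactive means mean below it, under half of replicates reach it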;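 further: signal also drops with host cell toxicity which is not excluded here; 0% = plate median of DMSO wells and 100% = zero luminescence signal; higher percent means less beta-gal luminescence so fewer parasites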
#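 Read-out: Parasite load inhibition, % | Test system: Mouse NIH/3T3 fibroblasts infected with β-gal-expressing T. cruzi Tulahuen C4 | Amount: 5,000 cells/well | Medium: DMEM, 2% fetal bovine serum | Signal: GalScreen β-gal luminescence, detergent lysis, 60 min | Timing: 3 h attach, ≥90 h co-culture | Also added: Tulahuen C4 trypomastigotes, 5000/well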
# p-CIP stab down – lowers stability of the mouse p/CIP coactivator protein; Q05BA5; F442A p/CIP-EGFP cells, EGFP fluorescence, 16 h; decrease of EGFP signal, % at 10 µM; actives 0.01% (n = 290,000);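 active means EGFP signal decrease of at least 30% at 10 µM or well 3 SD below plate mean, unless failing retest; inactive means the rest, including hits failing retest or dose response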
# * hit, by the source's call; ? = inconclusive; . = no result given. Most compounds without a hit are left out; they make up all but 2.8% or so of the library.
SMILES,AI-2 QS mod,UBC13 inh,PP1 inh,T cruzi inh,p-CIP stab down
S=C1NC2(CCCCC2)Nc2ccccc21,11,?,-4,-3,-5
COc1ccc(Cc2noc(CN3CCN(C4CCc5ccccc5C4)CC3)n2)cc1OC (stereo unspecified),10,4,-3,57*,-5
Cc1ccc(N/N=C/C=C/c2ccco2)cc1,-5,-4,0,73*,.
O=c1cc(-c2ccccc2)[nH]n1-c1nc2ccccc2[nH]1,28,-31,17*,-17,0
CC(=O)OCCNc1cc(Sc2nc3ccccc3[nH]2)c2nonc2c1[N+](=O)[O-],29,.,1,56*,-3
Cc1ccc(C(=O)Nc2ccc(N3CCN(C(=O)c4ccco4)CC3)cc2)cc1,15,14,1,10,-4
CN1CCCC1CCNc1ccc2sc3ccccc3c(=O)c2c1 (stereo unspecified),-7,10,-1,34,.
CC1=NN(C(N)=S)C(=O)C1N=Nc1c(C)cc(C)cc1C (stereo unspecified),16,-32,17*,-8,5
CC(C)(C)OC(=O)NCCCCCc1nnc(SCc2ccccc2)o1,-24,1,-3,14,-5
CCOC(=O)c1sc2nc(CSc3ccccc3)nc(N3CCC(C(N)=O)CC3)c2c1C,20,4,3,59*,40*
O=C(Nc1ccccc1Cl)Nc1ccnn1C1CCN(C(=O)CCN2CCCO2)CC1,6,4,-2,-3,7
CC(C)(C)c1ccc(C(=O)c2cn[nH]c2-c2ccccc2O)cc1,-92*,10,5,0,3
CN(C)c1ccc(N/C=C/C(=O)c2ccc(F)cc2)cc1,5,-26,-5,60*,-13
CNC(=O)c1nnsc1S(=O)c1ccc(Cl)cc1 (stereo unspecified),?,8,.,60*,-9
Cc1ccc(Nc2cnn(C34CC5CC(CC(CC(=O)O)(C5)C3)C4)c(=O)c2Cl)c(Cl)c1,11,-5,-3,0,4
COc1ccc(NC(=O)CS(=O)c2cccc(Cl)c2)cc1 (stereo unspecified),2,-11,-3,-18,-5
Cc1nn(C)c(Cl)c1CN1CCCC(CCC(=O)NCc2ccccc2F)C1 (stereo unspecified),33,1,-3,60*,-6
Cc1cc(C(=O)N2CCc3c([nH]c4ccccc34)C2c2cccc(Cl)c2)nn1C (stereo unspecified),53,7,0,56*,-6
CCn1cc(CN2CCC(n3nccc3NC(=O)c3ccccc3OC)CC2)cn1,29,-5,-9,33,-23
Cc1cccc(N2CCN(C(=O)c3ccc(Cl)c(S(=O)(=O)N4CCc5ccccc5C4)c3)CC2)c1C,25,-3,13,59*,2
CCCN(C(=O)c1ccco1)c1nnc(-c2ccncc2)s1,17,-3,-1,8,-7
Cc1ccccc1NC(=O)CN1CCC(n2nnc3ccccc32)CC1,0,8,-3,15,0
CCOc1cccc(OCCOCCN2CCCC2)c1,25,14,-4,1,-15
Cc1ccc(CN2CCN(/N=C/c3ccc(Cl)c([N+](=O)[O-])c3)CC2)cc1,14,-2,1,62*,-10
COc1ccc2c(c1)CCCC21NC(=O)N(CC(=O)N2CC(C)OC(C)C2)C1=O (stereo unspecified),.,2,.,.,.
SMILES,AI-2 QS mod,UBC13 inh,PP1 inh,T cruzi inh,p-CIP stab down
COc1cc(CNC(C)c2ccccc2)cc(Br)c1OCc1ccc(F)cc1 (stereo unspecified),9,25,14,55*,-8
O=C(Nc1nc2ccccc2[nH]1)Nc1ccccc1F,12,2,1,2,0
O=S(=O)(c1ccc2ccccc2c1)N1CCC(c2nc(-c3ccncc3)no2)CC1,14,1,-5,71*,2
COc1ccc(C(=O)NNC(=S)NC(=O)c2ccco2)cc1,-149*,2,-4,12,-6
CCc1n[nH]c(=S)n1/N=C/c1cc(OC)cc([N+](=O)[O-])c1O,36,-95,1,68*,5
Cc1cc(-c2nnc(SCC(=O)Nc3ccccc3C)n2N)n[nH]1,5,0,0,3,-7
Cc1ccc(Cl)cc1NC(=S)N(Cc1cccnc1)Cc1ccccc1Cl,5,7,2,72*,2
COc1ccc(OC)c(NC(=O)CSc2nncc3ccc(OC)c(OC)c23)c1,1,-9,2,15,6
CCOc1ccc(CN2CCC(n3nccc3NC(=O)c3ccccc3OC)CC2)cc1,23,1,1,62*,-11

# Assay outcomes (PubChem BioAssay)
